Measured values taken from ChEMBL document CHEMBL5346889, “Discovery of 4-oxo-N-phenyl-1,4-dihydroquinoline-3-carboxamide derivatives as novel anti-inflammatory agents for the treatment of acute lung injury and sepsis” (Eur J Med Chem, 2023).
Active and inactive are the calls of the source. The rule behind the calls is not given here.

Columns and labels:
J774.A1 [1] = assay: Cytotoxicity against mouse J774.A1 cells assessed as reduction in cell viability at 10 uM incubated for 24 hrs by MTT assay; assay type: functional, cell-based
Method in brief: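 J774A.1 macrophages exposed to 10 μM for 24 h; MTT at 5 mg/mL added for 4 h; absorbance read at 490 nm; viability expressed as percent of DMSO control.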

J774.A1 [2] = assay: Antiinflammatory activity in LPS-induced mouse J774.A1 cells assessed as inhibition of LPS-induced TNF-alpha release preincubated for 30 mins followed by LPS stimulation for 24 hrs by ELISA method; assay type: functional, cell-based
Method in brief: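 Dose-response in J774A.1 cells: 30 min pretreatment at 10, 5, 2.5 or 1.25 μM, then LPS 0.5 μg/mL for 24 h. IL-6 and TNF-α by ELISA, normalized to lysate protein; IC50 from the dose-response; 3 independent experiments, mean ± SEM.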

THP-1 [3] = assay: Antiinflammatory activity in LPS-induced human THP-1 cells assessed as inhibition of LPS-induced IL-6 transcription preincubated for 0.5 hrs followed by LPS stimulation for 6 hrs by RT-qPCR method; assay type: functional, cell-based; settings: dose 5-10 µM, time 6.5 hrs
Method in brief: (§1)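 J774A.1 or THP-1 cells pretreated 0.5 h at 10 or 5 μM, then LPS 0.5 μg/mL for 6 h. TRIzol RNA; IL-6, TNF-α and IL-1β transcripts by RT-qPCR, normalized to β-actin and control; 3 independent experiments, mean ± SEM.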

THP-1 [4] = assay: Antiinflammatory activity in LPS-induced human THP-1 cells assessed as inhibition of LPS-induced IL-1 beta transcription preincubated for 0.5 hrs followed by LPS stimulation for 6 hrs by RT-qPCR method; assay type: functional, cell-based; settings: dose 5-10 µM, time 6.5 hrs; method in brief: as §1
[5] = Stability of the compound in pH 7.4 phosphate buffer measured upto 30 mins by UV-Vis analysis; assay type: physicochemical; settings: pH 7.4, 0.5 h
Method in brief: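 Dissolved in phosphate buffer pH 7.4; UV-visible absorption (OD) recorded over 30 min.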

J774.A1 [6] = assay: Inhibition of NF-kappaB pathway in LPS-induced mouse J774.A1 cells assessed as inhibition of p65 phosphorylation preincubated with compound for 2 hrs followed by LPS-stimulation and measured after 30 mins by Western blot analysis; assay type: cell-based; settings: dose 5-10 µM, time 2.5 hrs
Method in brief: (§2)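 J774A.1 cells preincubated with 10 or 5 μM or DMSO for 2 h, then LPS 0.5 μg/mL for 30 min. RIPA lysates run on 12.5% SDS-PAGE, transferred to PVDF, blocked with 5% milk; probed for IκB-α and p-p65, with GAPDH and p65 as loading controls; ECL detection; densitometry.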

J774.A1 [7] = assay: Inhibition of NF-kappaB pathway in LPS-induced mouse J774.A1 cells assessed as inhibition of IkappaB-alpha degradation preincubated with compound for 2 hrs followed by LPS-stimulation and measured after 30 mins by Western blot analysis; assay type: cell-based; settings: dose 5-10 µM, time 2.5 hrs; method in brief: as §2
Mus musculus [8] = assay: Protection against LPS-induced C57/BL6 mouse acute lung injury model assessed as improvement in structural distruption of lung tissue at 20 mg/kg via oral gavage preincubated for 30 mins followed by LPS stimulation for 6 hrs; assay type: functional, organism-based; settings: time 6.5 hrs
Method in brief: (§3)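 Mice dosed 20 mg/kg by gavage (dexamethasone 20 mg/kg comparator), intratracheal LPS 5 mg/kg 30 min later, killed at 6 h. Right upper lobe fixed in paraformaldehyde, H&E; lung wet/dry ratio; BALF protein, total cells and neutrophils counted; n = 5 mice per group, mean ± SEM.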

Mus musculus [9] = assay: Protection against LPS-induced C57/BL6 mouse acute lung injury model assessed as improvement in alveolar wall thickening at 20 mg/kg via oral gavage preincubated for 30 mins followed by LPS stimulation for 6 hrs; assay type: functional, organism-based; settings: time 6.5 hrs; method in brief: as §3
Mus musculus [10] = assay: Protection against LPS-induced C57/BL6 mouse acute lung injury model assessed as reduction in number of total cells in BALF at 20 mg/kg via oral gavage preincubated for 30 mins followed by LPS stimulation for 6 hrs; assay type: functional, organism-based; settings: time 6.5 hrs; method in brief: as §3
Mus musculus [11] = assay: Protection against LPS-induced C57/BL6 mouse acute lung injury model assessed as reduction in number of neutrophils in BALF at 20 mg/kg via oral gavage preincubated for 30 mins followed by LPS stimulation for 6 hrs; assay type: functional, organism-based; settings: time 6.5 hrs; method in brief: as §3
Mus musculus [12] = assay: Antiinflammatory activity in LPS-induced C57/BL6 mouse acute lung injury model assessed as decrease in IL-6 expression level at 20 mg/kg via oral gavage preincubated for 30 mins followed by LPS stimulation for 6 hrs by RT-qPCR method; assay type: functional, organism-based; settings: time 6.5 hrs
Method in brief: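 Male C57BL/6 mice, six weeks old, n = 8 per group. Dosed 20 mg/kg orally 30 min before intratracheal LPS 5 mg/kg; dexamethasone 20 mg/kg as comparator. Lung tissue collected 6 h after LPS. RNA extracted with TRIzol; IL-6 and TNF-α transcripts by RT-qPCR, normalized to β-actin; n = 5 mice per group, mean ± SEM.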

Mus musculus [13] = assay: Protection against LPS-induced sepsis in C57/BL6 mouse model assessed as improvement in survival rate at 20 mg/kg, po preincubated with compound followed by LPS stimulation for 1 hr and measured every 12 hrs by 6 days; assay type: functional, organism-based; settings: time 6.0 day
Method in brief: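 Sepsis model in C57BL/6 mice, n = 12 per group: oral 20 mg/kg, then intraperitoneal LPS 20 mg/kg 1 h later; saline control. Survival checked every 12 h and body weight every 24 h for 6 days.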

Mus musculus [14] = assay: Protection against LPS-induced sepsis in C57/BL6 mouse model assessed as reduction in spleen enlargement at 20 mg/kg, po preincubated with compound followed by LPS stimulation for 1 hr; assay type: functional, organism-based
Method in brief: (§4)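 Mice given 20 mg/kg orally, then intraperitoneal LPS 20 mg/kg 1 h later; n = 12 per group. Kidney, liver, heart and spleen weighed; spleen sections H&E-stained for histology.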

[15] = AUC (0 to t) in rat at 10 mg/kg, po; assay type: ADME, organism-based; set-up: dose 10 mg/kg, route po; settings: in vivo
Method in brief: (§5)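 Rats dosed intravenously at 1 mg/kg or orally at 10 mg/kg; plasma pharmacokinetic parameters AUC(0-t), Tmax, T1/2, Cmax and oral bioavailability F derived from the two routes.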

[16] = Tmax in rat at 10 mg/kg, po; assay type: ADME, organism-based; settings: in vivo; method in brief: as §5
[17] = Cmax in rat at 10 mg/kg, po; assay type: ADME, organism-based; set-up: dose 10 mg/kg, route po; settings: in vivo; method in brief: as §5
Mus musculus [18] = assay: Protection against LPS-induced sepsis in C57/BL6 mouse model assessed as reduction in demarcation between white and red pulp at 20 mg/kg, po preincubated with compound followed by LPS stimulation for 1 hr by H and E staining based analysis; assay type: functional, organism-based; method in brief: as §4
Mus musculus [19] = assay: Antiinflammatory activity in LPS-induced C57/BL6 mouse acute lung injury model assessed as decrease in IL-6 level in BALF at 20 mg/kg via oral gavage preincubated for 30 mins followed by LPS stimulation for 6 hrs by ELISA; settings: time 6.5 hrs
Mus musculus [20] = assay: Antiinflammatory activity in LPS-induced C57/BL6 mouse acute lung injury model assessed as decrease in IL-6 level in serum at 20 mg/kg via oral gavage preincubated for 30 mins followed by LPS stimulation for 6 hrs by ELISA; settings: time 6.5 hrs
Mus musculus [21] = assay: Antiinflammatory activity in LPS-induced C57/BL6 mouse acute lung injury model assessed as decrease in TNF-alpha level in serum at 20 mg/kg via oral gavage preincubated for 30 mins followed by LPS stimulation for 6 hrs by ELISA; settings: time 6.5 hrs

For `COc1cc2nccc(Oc3ccc(NC(=O)c4cn(-c5ccccc5)c5ccccc5c4=O)cc3)c2cc1OC`, the Activity (J774.A1 [1]) was “inactive”, the IC50 (J774.A1 [2]) was 2400 nM and the inhibition (J774.A1 [2]; dose 1.25-10 µM, time 24.5 hrs) was “Dose-Dependent Effect”. The inhibition (THP-1 [3]) was “Dose-Dependent Effect”, the inhibition (THP-1 [4]) was “Dose-Dependent Effect” and the Stability [5] was “Stable”. For the same compound, the inhibition (J774.A1 [6]) was “Dose-Dependent Effect”, the inhibition (J774.A1 [7]) was “Dose-Dependent Effect” and the Activity (Mus musculus [8]) was “Active”. The Activity (Mus musculus [9]) was “Active”, the Activity (Mus musculus [10]) was “Active” and the Activity (Mus musculus [11]) was “Active”. For the same compound, the Activity (Mus musculus [12]) was “Active”, the Activity (Mus musculus [13]) was “Active” and the Activity (Mus musculus [14]) was “Active”. The AUC(0-t) [15] was 22900 ng·h/mL, the Tmax [16] was 5 h and the Cmax [17] was 1680 ng/mL. The Activity (Mus musculus [18]) was “Active”, the Activity (Mus musculus [19]) was “Active” and the Activity (Mus musculus [20]) was “Active”. For the same compound, the Activity (Mus musculus [21]) was “Active”.
